Results published in publication PMC2818319 (Bioorganic & medicinal chemistry letters, 2009).
Each block holds one molecule with its values, some of them ahead of it.

Key:
integrin CD11b/CD18 = integrin CD11b/CD18 (Homo sapiens, UniProt P11215); experiment: adhesion of K562 CD11b/CD18 cells to immobilized Fibrinogen; format: cell-based; settings: for EC50: read-out: EC50 (Effective Concentration for 50% increase in cell adhesion), K562 CD11b/CD18 cells, ligand Fg, NB=No increase in binding of K562 CD11b/CD18 cells to ligand Fg
Method in brief: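 K562 cells stably transfected with wild-type integrin CD11b/CD18. Adhesion to immobilized ligand is measured in the presence of test compound. Secondary validation used two ligands, Fg and iC3b. For the analogue series, EC50 (μM) was derived from the increase in adhesion to Fg; absence of any increase was reported as no binding.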

integrin CD11a/CD18 = integrin CD11a/CD18 (Homo sapiens, UniProt P20701); experiment: adhesion of K562 CD11a/CD18 cells to immobilized ICAM-1; format: cell-based; settings: for selectivity for integrin CD11b/CD18 over CD11a/CD18: K562 CD11b/CD18 vs K562 CD11a/CD18 cell adhesion
Method in brief: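 K562 cells stably transfected with wild-type integrin CD11a/CD18. Test compound obtained as pure powder and assessed for its ability to increase adhesion of these cells to immobilized ICAM-1. This is compared with adhesion of K562 CD11b/CD18 cells to judge selectivity.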

[1] = biological target: recombinant αA-domain of CD11b/CD18 (Homo sapiens, UniProt P11215); experiment: binding of purified recombinant αA-domain to immobilized Fg; settings: in words

SMILES: CCOC(=O)CN1C(=O)S/C(=C\c2ccc(-c3ccc(Cl)cc3Cl)o2)C1=O [compound 2]
level of K562 CD11b/CD18 cell-adhesion in secondary assays (integrin CD11b/CD18; ligands Fg and iC3b): high levels | selectivity for integrin CD11b/CD18 over CD11a/CD18 (integrin CD11a/CD18): two-fold higher selectivity

SMILES: CCOC(=O)CN1C(=O)S/C(=C\c2ccc(N3CCOCC3)o2)C1=O [compound 3]
EC50 (integrin CD11b/CD18): > 50 µM

SMILES: COC(=O)CN1C(=O)S/C(=C\c2ccc(Sc3ccccc3)o2)C1=O [compound 5]
EC50 (integrin CD11b/CD18): > 50 µM

Other lines, results leading:

binding of αA-domain to immobilized Fg [1]: increasing its binding to immobilized Fg | ligand efficiency (BEI) (integrin CD11b/CD18): 14 | selectivity for integrin CD11b/CD18 over CD11a/CD18 (integrin CD11a/CD18): high selectivity | increase of K562 CD11a/CD18 cell adhesion to ICAM-1 (integrin CD11a/CD18; in words): no appreciable binding
SMILES: CCOC(=O)CN1C(=O)S/C(=C\c2ccc(-c3ccccc3)o2)C1=O [compound 6]

EC50 (integrin CD11b/CD18): > 50 µM
SMILES: CCOC(=O)CN1C(=O)S/C(=C\c2ccc(-c3ccc(C(=O)O)cc3C)o2)C1=O [compound 11]

EC50 (integrin CD11b/CD18): > 50 µM
SMILES: COC(=O)CN1C(=O)S/C(=C\c2ccc(-c3ccc(C(=O)O)cc3)o2)C1=O [compound 12]

agonist activity in words (integrin CD11b/CD18; K562 CD11b/CD18 cell adhesion): inactive | EC50 (integrin CD11b/CD18): > 50 µM
SMILES: COC(=O)C(C)N1C(=O)S/C(=C\c2ccc(-c3ccc(Cl)cc3Cl)o2)C1=O (stereo not shown) [compound 13]

EC50 (integrin CD11b/CD18): > 50 µM
SMILES: NS(=O)(=O)c1ccc(N2C(=O)S/C(=C\c3ccc(Cc4ccccc4)o3)C2=O)cc1 [compound 22]
